Measurements taken from ChEMBL document CHEMBL4433251, “Discovery of BR102375, a new class of non-TZD PPARγ full agonist for the treatment of type 2 diabetes” (Bioorg Med Chem Lett, 2019).
Activity calls are given as the source filed them. The calls are words filed in the database; no cut-off is given here.

What was measured:
Mus musculus [1] = assay: Antidiabetic activity in db/db mouse assessed as reduction in blood glucose level at 75 mg/kg, po administered twice daily for 2 weeks and measured on day 14 by OGTT method; assay type: functional, organism-based
[2] = Cmax in rat at 10 mg/kg, po; assay type: ADME, organism-based; design: dose 10 mg/kg, route oral; conditions: in vivo
[3] = Tmax in mouse at 10 mg/kg, po; assay type: ADME, organism-based; conditions: in vivo
CYP2D6 = CYP2D6 (Homo sapiens, UniProt P10635); assay: Inhibition of CYP2D6 (unknown origin) assessed as percentage remaining activity at 10 uM; assay type: ADME; conditions: read-out: INH
Chain of CYP2D6 (P10635 whole entry, canonical isoform): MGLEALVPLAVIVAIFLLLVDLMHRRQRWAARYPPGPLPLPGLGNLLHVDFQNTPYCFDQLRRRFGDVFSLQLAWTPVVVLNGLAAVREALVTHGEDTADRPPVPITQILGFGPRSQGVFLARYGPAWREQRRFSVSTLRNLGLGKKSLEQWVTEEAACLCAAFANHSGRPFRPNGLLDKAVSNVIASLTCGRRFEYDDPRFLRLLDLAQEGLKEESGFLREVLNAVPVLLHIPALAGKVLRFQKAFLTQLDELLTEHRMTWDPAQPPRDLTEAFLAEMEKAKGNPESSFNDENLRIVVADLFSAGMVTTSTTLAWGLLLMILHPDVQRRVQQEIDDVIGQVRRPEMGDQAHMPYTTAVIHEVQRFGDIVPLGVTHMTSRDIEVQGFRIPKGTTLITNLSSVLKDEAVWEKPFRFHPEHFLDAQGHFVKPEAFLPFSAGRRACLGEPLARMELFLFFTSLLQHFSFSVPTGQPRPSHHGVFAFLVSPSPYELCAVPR
Procedure, shortened: (§1)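 CYP isoforms 1A2, 2C9, 2C19, 2D6, 3A4: % remaining enzyme activity in presence of 10 uM compound.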

[4] = biological target: T1, Peroxisome proliferator-activated receptor gamma (Mus musculus) (UniProt P37238); assay: Agonist activity at PPARgamma in mouse 3T3-L1 cells assessed as increase in CD36 RNA expression at 10 uM by qRT-PCR analysis; assay type: cell-based
T1 sequence (whole entry): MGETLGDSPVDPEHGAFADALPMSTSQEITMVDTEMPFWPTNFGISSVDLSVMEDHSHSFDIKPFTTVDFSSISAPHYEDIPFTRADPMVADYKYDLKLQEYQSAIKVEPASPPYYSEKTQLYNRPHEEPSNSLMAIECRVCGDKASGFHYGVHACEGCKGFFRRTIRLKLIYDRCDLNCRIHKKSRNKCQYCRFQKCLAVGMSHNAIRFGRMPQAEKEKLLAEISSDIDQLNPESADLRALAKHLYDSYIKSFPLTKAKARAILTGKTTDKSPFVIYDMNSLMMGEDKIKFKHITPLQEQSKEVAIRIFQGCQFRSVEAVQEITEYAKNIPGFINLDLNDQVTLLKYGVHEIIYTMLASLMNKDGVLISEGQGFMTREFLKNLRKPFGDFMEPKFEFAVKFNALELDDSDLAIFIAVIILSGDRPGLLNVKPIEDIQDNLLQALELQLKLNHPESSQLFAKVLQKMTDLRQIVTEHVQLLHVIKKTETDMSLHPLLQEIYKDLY

Mus musculus [5] = assay: Antidiabetic activity in db/db mouse assessed as reduction in random blood glucose level at 75 mg/kg, po administered via gavage twice daily for 2 weeks and measured once a week; assay type: functional, organism-based
hERG (KCNH2) = hERG (KCNH2) (Homo sapiens, UniProt Q12809); assay: Inhibition of human ERG at 10 uM
Chain of hERG (KCNH2) (Q12809 whole entry): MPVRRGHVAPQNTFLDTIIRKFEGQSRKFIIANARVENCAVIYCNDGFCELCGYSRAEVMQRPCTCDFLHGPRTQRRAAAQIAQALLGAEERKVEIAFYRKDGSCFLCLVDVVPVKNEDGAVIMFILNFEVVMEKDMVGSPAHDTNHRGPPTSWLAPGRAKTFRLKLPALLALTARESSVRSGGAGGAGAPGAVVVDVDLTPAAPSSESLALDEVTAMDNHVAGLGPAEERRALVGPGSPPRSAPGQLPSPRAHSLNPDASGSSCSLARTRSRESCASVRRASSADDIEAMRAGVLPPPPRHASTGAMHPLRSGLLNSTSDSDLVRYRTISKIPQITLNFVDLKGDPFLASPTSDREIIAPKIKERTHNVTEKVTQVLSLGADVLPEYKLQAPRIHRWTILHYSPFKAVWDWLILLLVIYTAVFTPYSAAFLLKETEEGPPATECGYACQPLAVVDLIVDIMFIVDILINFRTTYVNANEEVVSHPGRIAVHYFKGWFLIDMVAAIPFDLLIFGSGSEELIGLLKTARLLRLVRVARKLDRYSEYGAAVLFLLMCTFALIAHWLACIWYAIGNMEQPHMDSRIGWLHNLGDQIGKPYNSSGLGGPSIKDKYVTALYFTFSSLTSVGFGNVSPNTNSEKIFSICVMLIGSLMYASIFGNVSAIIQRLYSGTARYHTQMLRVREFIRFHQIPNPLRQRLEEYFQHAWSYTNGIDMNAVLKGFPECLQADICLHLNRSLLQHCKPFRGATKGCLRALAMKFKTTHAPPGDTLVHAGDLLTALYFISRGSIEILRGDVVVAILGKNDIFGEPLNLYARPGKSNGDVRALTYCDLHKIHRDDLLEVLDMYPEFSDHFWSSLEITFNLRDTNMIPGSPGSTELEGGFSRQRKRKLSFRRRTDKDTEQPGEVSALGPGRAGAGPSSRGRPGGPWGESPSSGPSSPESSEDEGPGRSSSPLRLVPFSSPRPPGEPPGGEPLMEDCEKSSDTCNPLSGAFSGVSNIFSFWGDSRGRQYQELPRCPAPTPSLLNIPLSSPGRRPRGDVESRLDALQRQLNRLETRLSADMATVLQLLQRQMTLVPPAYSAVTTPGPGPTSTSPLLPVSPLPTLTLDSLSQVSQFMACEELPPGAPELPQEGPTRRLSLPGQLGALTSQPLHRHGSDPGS
Procedure, shortened: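 hERG: % inhibition measured at 10 µM.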

CYP1A2 = biological target: T2, CYP1A2 (Homo sapiens, UniProt P05177); assay: Inhibition of CYP1A2 (unknown origin) assessed as enzyme remaining activity at 10 uM; assay type: ADME; conditions: read-out: INH; procedure, shortened: as §1
T2 sequence (P05177 whole entry): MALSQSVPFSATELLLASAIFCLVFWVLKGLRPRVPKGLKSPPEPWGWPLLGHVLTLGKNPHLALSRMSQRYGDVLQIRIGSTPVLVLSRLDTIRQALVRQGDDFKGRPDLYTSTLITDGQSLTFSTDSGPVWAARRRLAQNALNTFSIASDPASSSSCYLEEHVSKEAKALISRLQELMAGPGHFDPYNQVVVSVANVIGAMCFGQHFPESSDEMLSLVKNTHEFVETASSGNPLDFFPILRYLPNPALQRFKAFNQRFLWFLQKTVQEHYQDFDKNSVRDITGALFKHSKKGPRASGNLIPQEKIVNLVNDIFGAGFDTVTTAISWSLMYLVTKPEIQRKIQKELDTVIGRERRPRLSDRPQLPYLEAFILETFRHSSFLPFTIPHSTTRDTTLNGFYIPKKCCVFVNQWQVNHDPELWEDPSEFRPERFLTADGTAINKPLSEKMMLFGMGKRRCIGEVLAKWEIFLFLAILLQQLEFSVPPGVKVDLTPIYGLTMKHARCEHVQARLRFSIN

[6] = Tmax in rat at 10 mg/kg, po; assay type: ADME, organism-based; conditions: in vivo
CYP2C19 = CYP2C19 (Homo sapiens, UniProt P33261); assay: Inhibition of CYP2C19 (unknown origin) assessed as percentage remaining activity at 10 uM; assay type: ADME; conditions: read-out: INH; procedure, shortened: as §1
Chain of CYP2C19 (P33261 whole entry): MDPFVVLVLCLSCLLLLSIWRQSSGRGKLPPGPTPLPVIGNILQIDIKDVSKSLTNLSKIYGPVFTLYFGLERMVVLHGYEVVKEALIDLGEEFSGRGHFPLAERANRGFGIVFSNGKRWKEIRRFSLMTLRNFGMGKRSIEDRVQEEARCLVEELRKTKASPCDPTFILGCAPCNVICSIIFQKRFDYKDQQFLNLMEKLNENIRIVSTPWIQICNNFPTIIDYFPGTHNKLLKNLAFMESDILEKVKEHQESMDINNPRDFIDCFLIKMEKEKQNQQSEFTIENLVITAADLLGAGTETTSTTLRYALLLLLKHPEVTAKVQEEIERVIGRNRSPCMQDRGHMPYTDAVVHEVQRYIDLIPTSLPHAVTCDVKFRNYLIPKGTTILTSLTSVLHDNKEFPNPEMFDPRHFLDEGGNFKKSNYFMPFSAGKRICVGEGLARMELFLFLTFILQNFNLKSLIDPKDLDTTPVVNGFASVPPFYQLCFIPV

[7] = Toxicity in db/db mouse assessed as reduction in food intake at 75 mg/kg, po administered via gavage twice daily and measured on day 7; assay type: organism-based; conditions: in vivo
[8] = Half life in mouse at 10 mg/kg, po; assay type: ADME, organism-based; conditions: in vivo
[9] = biological target: T3, Peroxisome proliferator-activated receptor gamma (Homo sapiens, UniProt P37231); assay: Agonist activity at PPARgamma (unknown origin) assessed as receptor transactivation after 24 hrs by TK-PPRE-Luc expressing cells based luciferase reporter gene assay
T3 sequence (P37231 whole entry): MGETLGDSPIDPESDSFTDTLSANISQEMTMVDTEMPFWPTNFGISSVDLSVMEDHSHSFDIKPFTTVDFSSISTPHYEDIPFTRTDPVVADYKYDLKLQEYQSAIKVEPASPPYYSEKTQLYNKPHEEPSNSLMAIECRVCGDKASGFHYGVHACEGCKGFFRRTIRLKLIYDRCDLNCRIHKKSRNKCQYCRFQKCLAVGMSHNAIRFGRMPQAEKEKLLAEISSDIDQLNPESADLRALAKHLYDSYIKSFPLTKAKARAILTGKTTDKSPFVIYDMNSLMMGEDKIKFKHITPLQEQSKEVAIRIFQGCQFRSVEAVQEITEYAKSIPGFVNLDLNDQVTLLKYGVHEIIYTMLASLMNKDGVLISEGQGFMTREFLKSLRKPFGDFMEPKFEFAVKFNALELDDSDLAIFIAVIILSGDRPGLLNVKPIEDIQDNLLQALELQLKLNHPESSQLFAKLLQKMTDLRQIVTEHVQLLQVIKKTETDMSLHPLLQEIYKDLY
Procedure, shortened: (§2)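 Luciferase reporter gene assay in cells transfected with PPRE and luciferase genes; luciferase induction measured over a range of concentrations to derive EC50 and Amax; Amax expressed as a percentage relative to pioglitazone.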

CYP3A4 = CYP3A4 (Homo sapiens, UniProt P08684); assay: Inhibition of CYP3A4 (unknown origin) assessed as percentage remaining activity at 10 uM; assay type: ADME; conditions: read-out: INH; procedure, shortened: as §1
Chain of CYP3A4 (P08684 whole entry): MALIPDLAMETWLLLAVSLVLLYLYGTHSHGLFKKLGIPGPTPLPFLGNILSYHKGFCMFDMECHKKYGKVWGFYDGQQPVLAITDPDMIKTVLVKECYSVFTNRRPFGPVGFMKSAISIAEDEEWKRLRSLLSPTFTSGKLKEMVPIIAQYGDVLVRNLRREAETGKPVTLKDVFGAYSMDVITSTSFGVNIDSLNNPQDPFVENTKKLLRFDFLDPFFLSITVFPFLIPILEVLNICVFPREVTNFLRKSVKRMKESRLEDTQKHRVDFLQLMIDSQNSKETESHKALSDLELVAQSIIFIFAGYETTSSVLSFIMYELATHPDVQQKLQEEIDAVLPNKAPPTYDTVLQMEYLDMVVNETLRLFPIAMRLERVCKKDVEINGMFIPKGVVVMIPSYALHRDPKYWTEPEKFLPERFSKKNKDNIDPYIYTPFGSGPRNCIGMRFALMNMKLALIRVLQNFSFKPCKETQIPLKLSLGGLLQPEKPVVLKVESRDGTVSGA

CYP2C9 = CYP2C9 (Homo sapiens, UniProt P11712); assay: Inhibition of CYP2C9 (unknown origin) assessed as enzyme remaining activity at 10 uM; assay type: ADME; conditions: read-out: INH; procedure, shortened: as §1
Chain of CYP2C9 (P11712 whole entry): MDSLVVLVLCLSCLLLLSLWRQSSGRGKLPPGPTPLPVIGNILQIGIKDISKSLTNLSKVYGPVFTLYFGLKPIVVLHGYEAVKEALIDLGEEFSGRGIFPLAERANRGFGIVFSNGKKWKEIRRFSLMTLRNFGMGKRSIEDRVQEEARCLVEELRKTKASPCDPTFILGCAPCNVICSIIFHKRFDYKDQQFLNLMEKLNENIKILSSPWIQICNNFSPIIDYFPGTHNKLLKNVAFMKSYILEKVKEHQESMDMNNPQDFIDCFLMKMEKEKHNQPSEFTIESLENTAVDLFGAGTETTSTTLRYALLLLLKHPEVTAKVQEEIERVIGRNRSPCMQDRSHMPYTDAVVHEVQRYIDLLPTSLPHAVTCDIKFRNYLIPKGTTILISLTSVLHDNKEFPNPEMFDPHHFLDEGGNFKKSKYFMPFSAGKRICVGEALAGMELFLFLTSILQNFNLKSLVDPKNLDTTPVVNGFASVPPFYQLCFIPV

[10] = biological target: T1, Peroxisome proliferator-activated receptor gamma (Mus musculus); assay: Agonist activity at PPARgamma in mouse 3T3-L1 cells assessed as increase in AP2 RNA expression at 10 uM by qRT-PCR analysis; assay type: cell-based
[11] = Stability in human liver microsomes assessed as parent compound remaining at 30 mins; assay type: ADME, Microsome; conditions: read-out: Stability
Procedure, shortened: (§3)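 Compound incubated with liver microsomes (mouse, rat, dog, human) for 30 min; stability expressed as % of parent concentration remaining.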

[12] = biological target: T4, Peroxisome proliferator-activated receptor gamma (Homo sapiens) (UniProt P37231); assay: Agonist activity at PPARgamma (unknown origin) assessed as receptor transactivation after 24 hrs by TK-PPRE-Luc expressing cells based luciferase reporter gene assay relative to pioglitazone; procedure, shortened: as §2
T4 sequence (whole entry): T3 sequence (P37231 whole entry)

[13] = Cmax in mouse at 10 mg/kg, po; assay type: ADME, organism-based; design: dose 10 mg/kg, route oral; conditions: in vivo
[14] = Stability in mouse liver microsomes assessed as parent compound remaining at 30 mins; assay type: ADME, Microsome; conditions: read-out: Stability; procedure, shortened: as §3
[15] = Stability in rat liver microsomes assessed as parent compound remaining at 30 mins; assay type: ADME, Microsome; conditions: read-out: Stability; procedure, shortened: as §3
[16] = biological target: T1, Peroxisome proliferator-activated receptor gamma (Mus musculus); assay: Agonist activity at PPARgamma in mouse 3T3-L1 cells accessed as increase in insulin stimulated 2-deoxy-D-glucose uptake at 10 uM pre-incubated for 20 mins followed by 2-deoxy-D-glucose addition and measured after 20 to 40 mins by glucose uptake assay; assay type: cell-based
[17] = Half life in rat at 10 mg/kg, po; assay type: ADME, organism-based; conditions: in vivo
[18] = biological target: T1, Peroxisome proliferator-activated receptor gamma (Mus musculus); assay: Agonist activity at GAL4-tagged mouse PPARgamma LBD expressed in monkey CV1 cells assessed as receptor transactivation incubated for 24 hrs by luciferase reporter gene assay relative to telmisartan; assay type: cell-based
Mus musculus [19] = assay: Antidiabetic activity in db/db mouse assessed as reduction in body weight gain at 75 mg/kg, po administered via gavage twice daily for 2 weeks and measured on day 14; assay type: functional, organism-based
[20] = AUClast in rat at 10 mg/kg, po; assay type: ADME, organism-based; design: dose 10 mg/kg, time 0 - last, route oral; conditions: in vivo
[21] = AUClast in mouse at 10 mg/kg, po; assay type: ADME, organism-based; design: dose 10 mg/kg, route oral, time 0 - last; conditions: in vivo
3T3-L1 = assay: Induction of preadipocyte differentiation in mouse 3T3L1 cells grown in insulin medium assessed as conversion to matured adipocytes measured after 6 days by oil red O staining based phase contrast microscopy; assay type: functional, cell-based
[22] = Stability in dog liver microsomes assessed as parent compound remaining at 30 mins; assay type: ADME, Canis lupus familiaris, Microsome; conditions: read-out: Stability; procedure, shortened: as §3

CCCCc1nc(C)c(Cc2nc(C(C)(C)C)no2)c(=O)n1Cc1ccc(-c2ccccc2-c2noc(=O)[nH]2)cc1
Activity (Mus musculus [1]): Active
Cmax [2]: 1320 ng/mL
Tmax [3]: 19.8 min
activity at 10 µM (CYP2D6): 93%
Activity [4]: Active
Activity (Mus musculus [5]): Active
inhibition at 10 µM (hERG (KCNH2)): 8.3%
activity at 10 µM (CYP1A2): 88%
Tmax [6]: 18 min
activity at 10 µM (CYP2C19): 84%
Activity [7]: Toxic
half-life [8]: 70.8 min
EC50 [9]: 280 nM
activity at 10 µM (CYP3A4): 64%
activity at 10 µM (CYP2C9): 57%
Activity [10]: Active
remaining at 0.5 h [11]: 17%
%max [12]: 98%
Cmax [13]: 949 ng/mL
remaining at 0.5 h [14]: 11%
remaining at 0.5 h [15]: 12%
Activity [16]: Active
half-life [17]: 107 min
%max [18]: 331%
Activity (Mus musculus [19]): inactive
AUC(0-t) [20]: 889 ng·h/mL
AUC(0-t) [21]: 584 ng·h/mL
Activity (3T3-L1): Dose-dependent effect
remaining at 0.5 h [22]: 11%
